Here are results for nine molecules from ChEMBL document CHEMBL4118057, “Cytotoxic Bagremycins from Mangrove-Derived Streptomyces sp. Q22” (J Nat Prod, 2017).

Calls of active or inactive are those of the source. The rule behind the calls is not given here.

One assay relates to Escherichia coli. Description: Antimicrobial activity against Escherichia coli ATCC 25922 after 12 hrs by micro broth dilution method. In kind it is functional, organism-based. The method, boiled down: (§1)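 Micro broth dilution: compound stock serially diluted with 50% DMSO (final volume 200 μL), inoculated with 2 μL of 10^8 cf/mL culture, incubated 37 °C for 12 h. Clear wells and the next dilutions plated on nutrient agar, incubated 37 °C for 12 h. MIC taken as the dilution that inhibited growth.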
For orientation: Dilution methods test growth across graded concentrations, often in twofold steps.

The subject of a further assay is Staphylococcus aureus. Description: Antimicrobial activity against methicillin-resistant Staphylococcus aureus ATCC 43300 after 12 hrs by micro broth dilution method. In kind it is functional, organism-based. In short, it runs like this: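 Test compounds serially diluted in 50% DMSO in broth microdilution plates. Each well received 2 μL of a 10^8 cf/mL culture, then incubated at 37 °C for 12 h overnight and read by eye. Clear wells and the next dilutions were plated on nutrient agar for 12 h at 37 °C. MIC was taken as the growth-inhibiting dilution. Gentamicin served as positive control.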

In a further assay the test system is Candida albicans. The assay is described as follows: Antimicrobial activity against Candida albicans after 12 hrs by micro broth dilution method. In kind it is functional, organism-based. In short, it runs like this: as §1
The subject of assay [1] is U-87 MG. The assay is described as follows: Induction of apoptosis in human U87MG cells assessed as increase in total apoptotic cells at 10 uM after 48 hrs by annexin-V-FITC/propidium iodide staining based flow cytometric method relative to control. In kind it is functional, U-87MG ATCC. The method, boiled down: (§2)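 U87MG cells were exposed for 24, 48 or 72 h, and 1 × 10^6 cells were harvested and washed in cold PBS. They were stained in binding buffer with annexin V-FITC and PI for 15 min at room temperature. Flow cytometry used 488 nm excitation with emission at 530/575 nm. Early plus late apoptotic cells were summed, and the untreated control was subtracted.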
On the technique in general: In flow cytometry, cells or beads pass a laser one at a time.

The test system of assay [2] is U-87 MG. The assay is described as follows: Induction of apoptosis in human U87MG cells assessed as increase in total apoptotic cells at 10 uM after 72 hrs by annexin-V-FITC/propidium iodide staining based flow cytometric method relative to control. The class given is functional, U-87MG ATCC. The method, boiled down:
as §2

The subject of assay [3] is U-87 MG. The assay is described as follows: Cell cycle arrest in human U87MG cells assessed as accumulation at G2/M phase at 0.8 uM after 12 hrs by propidium iodide staining based flow cytometric method (reference value: 9.37%). In kind it is functional, U-87MG ATCC.
Assay [4] has as its system U-87 MG. Description: Cell cycle arrest in human U87MG cells assessed as increase in accumulation at G0/G1 phase at 0.8 uM after 12 hrs by propidium iodide staining based flow cytometric method relative to control. In kind it is functional, U-87MG ATCC.
The subject of assay [5] is U-87 MG. The assay is described as follows: Induction of apoptosis in human U87MG cells assessed as increase in total apoptotic cells at 10 uM after 24 hrs by annexin-V-FITC/propidium iodide staining based flow cytometric method relative to control. In kind it is functional, U-87MG ATCC. The method, boiled down: as §2
A short description of assay [6]: Cytotoxicity against human SHG44 cells after 72 hrs by sulforhodamine B assay. Conditions: SHG-44, 72 h. The class given is functional, cell-based. In short, it runs like this: (§3)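 SRB assay. C6 and U251 in DMEM with 10% FBS, SHG44 in RPMI-1640, all at 37 °C, 5% CO2. Cells adhered 24 h, then were exposed to a range of concentrations for 72 h. Fixed in cold 50% TCA at 4 °C for 1 h, stained with 0.4% SRB for 10 min, rinsed with 1% acetic acid. Dye dissolved in 10 mM Tris, OD read at 515 nm. Viability taken as treated/control OD; IC50 by logistic fit; n = 5.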

Assay [7] deals with U-87 MG. Description: Cell cycle arrest in human U87MG cells assessed as accumulation at S phase at 0.8 uM after 12 hrs by propidium iodide staining based flow cytometric method (reference value: 32.49%). In kind it is functional, U-87MG ATCC.
Another assay deals with C6. The assay is described as follows: Cytotoxicity against rat C6 cells after 72 hrs by sulforhodamine B assay. Conditions: C6, 72 h. The class given is functional, cell-based. The method, boiled down:
as §3
Background: The SRB assay estimates cell density from bound dye.

Another assay concerns U-251. The assay is described as follows: Cytotoxicity against human U251 cells after 72 hrs by sulforhodamine B assay. The class given is functional, cell-based. Conditions: U-251, 72 h. In short, it runs like this:
as §3

For assay [8], the system named is U-87 MG. The assay is described as follows: Cytotoxicity against human U87MG cells after 72 hrs by sulforhodamine B assay. In kind it is functional, cell-based, U-87MG ATCC. The method, boiled down: as §3
In assay [9] the test system is U-87 MG. The assay is described as follows: Induction of apoptosis in human U87MG cells assessed as increase in total apoptotic cells at 2.2 uM after 24 hrs by annexin-V-FITC/propidium iodide staining based flow cytometric method relative to control. The class given is functional, U-87MG ATCC. In short, it runs like this: as §2
In assay [10] the test system is U-87 MG. The assay is described as follows: Induction of apoptosis in human U87MG cells assessed as increase in total apoptotic cells at 2.2 uM after 72 hrs by annexin-V-FITC/propidium iodide staining based flow cytometric method relative to control. The class given is functional, U-87MG ATCC. In short, it runs like this: as §2
Assay [11] concerns U-87 MG. Description: Cell cycle arrest in human U87MG cells assessed as accumulation at S phase at 8.8 uM after 12 hrs by propidium iodide staining based flow cytometric method (reference value: 32.49%). The class given is functional, U-87MG ATCC.
Assay [12] has as its system U-87 MG. Description: Cell cycle arrest in human U87MG cells assessed as accumulation at G2/M phase at 2.2 uM after 12 hrs by propidium iodide staining based flow cytometric method (reference value: 9.37%). The class given is functional, U-87MG ATCC.
Assay [13] relates to U-87 MG. The assay is described as follows: Induction of apoptosis in human U87MG cells assessed as increase in total apoptotic cells at 2.2 uM after 48 hrs by annexin-V-FITC/propidium iodide staining based flow cytometric method relative to control. The class given is functional, U-87MG ATCC. The method, boiled down:
as §2

In assay [14] the test system is U-87 MG. The assay is described as follows: Cell cycle arrest in human U87MG cells assessed as accumulation at G2/M phase at 4.4 uM after 12 hrs by propidium iodide staining based flow cytometric method (reference value: 9.37%). The class given is functional, U-87MG ATCC.
Assay [15] relates to U-87 MG. Description: Induction of apoptosis in human U87MG cells assessed as increase in total apoptotic cells at 4.4 uM after 48 hrs by annexin-V-FITC/propidium iodide staining based flow cytometric method relative to control. The class given is functional, U-87MG ATCC. The method, boiled down:
as §2

Assay [16] relates to U-87 MG. Description: Cell cycle arrest in human U87MG cells assessed as accumulation at S phase at 4.4 uM after 12 hrs by propidium iodide staining based flow cytometric method (reference value: 32.49%). The class given is functional, U-87MG ATCC.
The subject of assay [17] is U-87 MG. Description: Cell cycle arrest in human U87MG cells assessed as increase in accumulation at G0/G1 phase at 8.8 uM after 12 hrs by propidium iodide staining based flow cytometric method relative to control. The class given is functional, U-87MG ATCC.
The test system of assay [18] is U-87 MG. Description: Cell cycle arrest in human U87MG cells assessed as increase in accumulation at G0/G1 phase at 2.2 uM after 12 hrs by propidium iodide staining based flow cytometric method relative to control. In kind it is functional, U-87MG ATCC.
For assay [19], the system named is U-87 MG. Description: Cell cycle arrest in human U87MG cells assessed as increase in accumulation at G0/G1 phase at 4.4 uM after 12 hrs by propidium iodide staining based flow cytometric method relative to control. The class given is functional, U-87MG ATCC.
Assay [20] has as its system U-87 MG. Description: Induction of apoptosis in human U87MG cells assessed as increase in total apoptotic cells at 4.4 uM after 24 hrs by annexin-V-FITC/propidium iodide staining based flow cytometric method relative to control. In kind it is functional, U-87MG ATCC. In short, it runs like this: as §2
For assay [21], the system named is U-87 MG. The assay is described as follows: Cell cycle arrest in human U87MG cells assessed as accumulation at S phase at 2.2 uM after 12 hrs by propidium iodide staining based flow cytometric method (reference value: 32.49%). The class given is functional, U-87MG ATCC.
For assay [22], the system named is U-87 MG. Description: Induction of apoptosis in human U87MG cells assessed as increase in total apoptotic cells at 4.4 uM after 72 hrs by annexin-V-FITC/propidium iodide staining based flow cytometric method relative to control. In kind it is functional, U-87MG ATCC. In short, it runs like this: as §2
Assay [23] concerns U-87 MG. Description: Cell cycle arrest in human U87MG cells assessed as accumulation at G2/M phase at 8.8 uM after 12 hrs by propidium iodide staining based flow cytometric method (reference value: 9.37%). The class given is functional, U-87MG ATCC.

Turning to `C=Cc1ccc(OC(=O)c2ccc(O)cc2)cc1`, the outcome in the assay on Escherichia coli, with Staphylococcus aureus and with Candida albicans was inactive.

As to `C=Cc1ccc(OC(=O)c2ccc(O)c(N)c2S)cc1`, the outcome in the assay on Escherichia coli, with Staphylococcus aureus and with Candida albicans was inactive.

With `C=Cc1ccc(O)cc1`, the outcome in the assay with Escherichia coli, in the assay with Staphylococcus aureus and with Candida albicans was inactive.

On to `O=C1Oc2ccc(cc2)[C@H](O)CNc2cc1ccc2O`, for which the result in the assay with Escherichia coli, with Staphylococcus aureus and in the assay on Candida albicans was inactive.

For `COc1cccc2c1C(=O)c1c(O)c3c(c(O)c1C2=O)C[C@@](O)(C(=O)CO)C[C@@H]3O[C@H]1C[C@H](N)[C@H](O)[C@H](C)O1` [DOXORUBICIN], the Activity in the assay with U-87 MG [1] is recorded as 10.42%; in the assay with U-87 MG [2], 26.87%; in the assay on U-87 MG [3], 6.28%; with U-87 MG [4] it was 24.74%; in the assay on U-87 MG [5] it was 3.17%; with U-87 MG [7], 10.84%. Besides, the IC50 in assay [6] is 1900 nM; in the assay on C6, 0.5 µM; with U-251 it was 3.3 µM; with U-87 MG [8] it was 400 nM.

Consider `C=Cc1ccc(O[C@H]2O[C@H](CO)[C@H](O)[C@H](O)[C@H]2O)cc1`, for which the result with Escherichia coli, in the assay on Staphylococcus aureus and in the assay with Candida albicans was inactive.

Take `C=Cc1ccc(OC(=O)c2ccc(O)c(N)c2SC[C@@H](NC(C)=O)C(=O)O)cc1`: the Activity was 0.96% with U-87 MG [9]; 58.32% in the assay on U-87 MG [10]; 13.77% with U-87 MG [11]; 8.92% with U-87 MG [12]; 20.59% in the assay with U-87 MG [13]; 8.92% in the assay with U-87 MG [14]. The Activity in the assay on U-87 MG [15] amounted to 61.16%; with U-87 MG [16] it was 16.76%; in the assay on U-87 MG [17] it was 20.56%; in the assay on U-87 MG [18], 5.71%; in the assay with U-87 MG [19], 16.18%; with U-87 MG [20], 3.36%. In addition, the figures for the Activity in the assay with U-87 MG [21], in the assay on U-87 MG [22] and in the assay on U-87 MG [23] were 27.23%, 93% and 7.53%, respectively. For the same molecule, the outcome in the assay with Escherichia coli, with Staphylococcus aureus and in the assay on Candida albicans was inactive. The IC50 in assay [6] came to 2400 nM; with C6 it was 6.4 µM; with U-251 it was 4.3 µM; in the assay on U-87 MG [8], 2200 nM.

`C=Cc1ccc(OC(=O)c2ccc(O)c(NC(C)=O)c2)cc1`: the result in the assay on Escherichia coli, with Staphylococcus aureus and with Candida albicans was inactive. The IC50 in assay [6] was 7300 nM; with C6, 13.3 µM; in the assay on U-251 it was 9.7 µM; with U-87 MG [8] it was 10200 nM.

`C=Cc1ccc(OC(=O)c2ccc(O)c(N)c2)cc1`: the outcome in the assay with Escherichia coli, in the assay with Staphylococcus aureus and in the assay on Candida albicans was inactive.

As usually defined, the IC50 is the concentration that gives 50% inhibition. Higher therefore signals lower potency.
